As usually defined, the IC50 is the point on the concentration scale where inhibition reaches its midpoint. A higher IC50 goes with weaker potency in that assay.

Structures are written as SMILES.

Experiment [1] concerns the target Vasopressin V2 receptor (Homo sapiens, UniProt P30518). The experiment in a line: Displacement of [3H]AVP from human V2 receptor expressed in murine fibroblast cell line (LV2) membranes. Format: cell-based. The essentials: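 Membranes from murine fibroblast line LV2 expressing human V2 receptors; displacement of specific 3H-AVP binding. IC50 given as group mean ± SEM where two or three separate determinations were made.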

For experiment [2], the system named is Rattus norvegicus. The experiment is described as follows: Urinary osmolality from urine collected from rat at 10 mg/kg.
A further experiment is filed under the species Homo sapiens. The experiment is described as follows: Relative affinity for human vasopressin receptors V1a and V2. An outline of the steps: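 Ratio from IC50 values: V1a by displacement of 3H-AVP or 3H-[d(CH2)5 1Tyr(Me)2,Arg8]-AVP from human platelet membranes; V2 by displacement of 3H-AVP from membranes of murine fibroblast LV2 cells expressing human V2 receptors.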

Experiment [3] addresses Vasopressin V1a receptor (Homo sapiens, UniProt P37288). The experiment is described as follows: Displacement of [3H]AVP from vasopressin receptor (V1a) from human platelet membranes. The essentials:
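Membranes from human platelets; displacement of specific binding of 3H-AVP or 3H-[d(CH2)5 1Tyr(Me)2,Arg8]-AVP at V1a sites. IC50 given as group mean ± SEM where two or three separate determinations were made.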
For orientation: Displacement assays read how much labelled ligand stays bound in the presence of the test substance.

Experiment [4] deals with Rattus norvegicus. The experiment is described as follows: Urinary osmolality from urine collected from rat at 10 mg/kg. It is filed as functional. The essentials: (§1)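 Conscious rats with free access to water before and during the test, given compound in 20% DMSO in aqueous 2.5% preboiled starch (compound first dissolved in DMSO). Urine volume over 4 h and urinary osmolality (mOsm/kg) measured.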

The subject of experiment [5] is Rattus norvegicus. The experiment in a line: Urine volume collected after 10 mg/kg of drug administration into 2 rats. Format: functional. The essentials: (§2)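 Conscious rats with water access before but not during the test. Given AVP 0.4 μg/kg ip in peanut oil, then deionized water 30 mL/kg by gavage 20 min later, then vehicle or compound 20 min after that. Vehicle was 20% DMSO in 2.5% preboiled starch. Urine volume over 4 h and osmolality measured.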

Experiment [6] relates to Rattus norvegicus. The experiment is described as follows: Urine volume collected after 3 mg/kg of drug administration into 2 rats.
The test system of experiment [7] is Rattus norvegicus. The experiment in a line: Urinary osmolality from urine collected from rat at 3 mg/kg. Format: functional. An outline of the steps: as §1
The subject of experiment [8] is Rattus norvegicus. The experiment in a line: Urine volume collected after 10 mg/kg of drug administration into 4 rats. It is filed as functional. The essentials:
as §2

Experiment [9] deals with Vasopressin receptor (Rattus norvegicus) (UniProt P48974+P30560+Q00788). The experiment in a line: Relative affinity for rat vasopressin receptors V1a and V2. It is filed as protein assay.
Experiment [10] addresses Vasopressin V1a receptor (Rattus norvegicus, UniProt P30560). The experiment in a line: Displacement of (Phe-3,4,5-H) Vasopressin from V1a receptor from rat liver membranes. It is filed as cell membranes, Membrane.
The target of experiment [11] is Vasopressin V2 receptor (Rattus norvegicus, UniProt Q00788). The experiment is described as follows: Displacement of [3H]AVP from vasopressin V2 receptor of rat kidney medulla.
The test system of experiment [12] is Rattus norvegicus. The experiment is described as follows: Urine volume collected after 1 mg/kg of drug administration into 6 rats. It is filed as functional. An outline of the steps:
as §1

Experiment [13] deals with Rattus norvegicus. The experiment is described as follows: Urinary osmolality from urine collected from rat at 1 mg/kg in second experiment. Format: functional. The essentials: as §2
Experiment [14] concerns Rattus norvegicus. The experiment is described as follows: Urine volume collected after 10 mg/kg of drug administration into 6 rats. Format: functional. An outline of the steps:
as §2

The test system of experiment [15] is Rattus norvegicus. The experiment is described as follows: Urinary osmolality from urine collected from rat at 3 mg/kg in second experiment. Format: functional. The essentials: as §2
In experiment [16] the test system is Rattus norvegicus. The experiment in a line: Urine volume collected after 10 mg/kg of drug administration into 13 rats. (Conscious rats free access to water before and after during the experiment). It is filed as functional. An outline of the steps: as §1
In experiment [17] the test system is Rattus norvegicus. The experiment is described as follows: Urinary osmolality from urine collected from rat at 10 mg/kg in second experiment. Format: functional. An outline of the steps:
as §2

The test system of experiment [18] is Rattus norvegicus. The experiment is described as follows: Urine volume collected after 1 mg/kg of drug administration into 8 rats. (Conscious rats free access to water before but not during the experiment). It is filed as functional. The essentials: as §2
Experiment [19] concerns Rattus norvegicus. The experiment is described as follows: Urine volume collected after 3 mg/kg of drug administration into 10 rat. Format: functional. The essentials:
as §2

Experiment [20] deals with Rattus norvegicus. The experiment in a line: Urine volume collected after 3 mg/kg of drug administration into 15 rats. Format: functional. The essentials: as §1
The subject of experiment [21] is Rattus norvegicus. The experiment is described as follows: Urinary osmolality from urine collected from rat at 1 mg/kg. Format: functional. An outline of the steps: as §1
For experiment [22], the system named is Rattus norvegicus. The experiment in a line: Urine volume collected after 10 mg/kg of drug administration into 3 rats. Format: functional. The essentials: as §2

Sequence of Vasopressin V2 receptor (Homo sapiens, UniProt P30518) (P30518 whole entry): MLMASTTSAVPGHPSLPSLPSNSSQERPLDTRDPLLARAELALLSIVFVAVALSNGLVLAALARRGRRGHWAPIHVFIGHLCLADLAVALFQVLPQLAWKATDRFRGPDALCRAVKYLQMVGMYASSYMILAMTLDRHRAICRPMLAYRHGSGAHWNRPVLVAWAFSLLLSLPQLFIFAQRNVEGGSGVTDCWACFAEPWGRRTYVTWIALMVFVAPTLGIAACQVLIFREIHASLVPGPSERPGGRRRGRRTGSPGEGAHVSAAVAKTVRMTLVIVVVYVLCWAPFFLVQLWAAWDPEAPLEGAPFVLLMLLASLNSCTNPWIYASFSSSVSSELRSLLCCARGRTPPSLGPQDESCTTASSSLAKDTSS
Sequence of Vasopressin V1a receptor (Homo sapiens, UniProt P37288) (P37288 whole entry): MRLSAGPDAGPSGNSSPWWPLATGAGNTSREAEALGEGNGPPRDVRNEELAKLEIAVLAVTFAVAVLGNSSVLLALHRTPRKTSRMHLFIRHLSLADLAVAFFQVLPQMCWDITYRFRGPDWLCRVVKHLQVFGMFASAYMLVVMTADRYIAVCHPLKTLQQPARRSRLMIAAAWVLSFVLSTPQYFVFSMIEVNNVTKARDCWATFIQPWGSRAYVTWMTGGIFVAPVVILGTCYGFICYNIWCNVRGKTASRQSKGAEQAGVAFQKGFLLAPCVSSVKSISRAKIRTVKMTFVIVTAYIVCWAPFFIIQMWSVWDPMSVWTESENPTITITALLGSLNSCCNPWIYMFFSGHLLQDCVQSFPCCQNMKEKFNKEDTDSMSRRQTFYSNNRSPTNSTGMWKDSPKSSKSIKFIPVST
Sequence of Vasopressin V1a receptor (Rattus norvegicus, UniProt P30560) (P30560 whole entry): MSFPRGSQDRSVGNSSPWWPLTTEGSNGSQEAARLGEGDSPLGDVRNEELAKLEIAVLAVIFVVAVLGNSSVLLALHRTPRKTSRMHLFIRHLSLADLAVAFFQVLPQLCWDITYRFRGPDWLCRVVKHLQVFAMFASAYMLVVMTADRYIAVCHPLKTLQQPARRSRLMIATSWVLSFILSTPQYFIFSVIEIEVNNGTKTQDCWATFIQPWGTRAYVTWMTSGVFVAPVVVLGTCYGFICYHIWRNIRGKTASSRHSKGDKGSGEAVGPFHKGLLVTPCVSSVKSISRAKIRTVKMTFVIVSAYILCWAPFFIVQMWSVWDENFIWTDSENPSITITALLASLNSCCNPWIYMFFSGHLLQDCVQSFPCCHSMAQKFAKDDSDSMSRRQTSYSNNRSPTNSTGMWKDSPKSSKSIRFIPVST
Sequence of Vasopressin V2 receptor (Rattus norvegicus, UniProt Q00788) (Q00788 whole entry): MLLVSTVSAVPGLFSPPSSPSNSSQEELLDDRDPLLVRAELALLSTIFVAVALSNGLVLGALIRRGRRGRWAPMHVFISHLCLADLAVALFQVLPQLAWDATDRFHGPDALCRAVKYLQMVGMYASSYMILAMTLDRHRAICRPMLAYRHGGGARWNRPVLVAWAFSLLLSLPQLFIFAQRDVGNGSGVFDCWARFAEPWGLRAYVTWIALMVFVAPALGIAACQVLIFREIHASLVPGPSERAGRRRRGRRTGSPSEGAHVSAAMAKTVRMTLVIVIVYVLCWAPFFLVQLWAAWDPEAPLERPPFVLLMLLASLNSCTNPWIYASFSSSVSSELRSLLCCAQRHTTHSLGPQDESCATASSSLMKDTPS

Compound `Cc1cccc(C(=O)Nc2ccc(C(=O)N3Cc4cccn4Cc4ccccc43)c(Cl)c2)c1C` showed a half-maximal inhibitory concentration (IC50) on Vasopressin V2 receptor [1] of 0.5 nM. The compound further had an Osmolality with Rattus norvegicus [2] of 557 mOsmol kg-1. Moreover, the Selectivity in the experiment listed under Homo sapiens is 860.
As to `Cc1ccc(F)cc1C(=O)Nc1ccc(C(=O)N2Cc3cccn3Cc3ccccc32)c(C)c1`, the concentration for half-maximal inhibition (IC50) at Vasopressin V2 receptor [1] was 2.1 nM; at Vasopressin V1a receptor [3], 120 nM. The same compound yielded a Selectivity in the experiment filed under Homo sapiens of 80.
Turning to `O=C(Nc1ccc(C(=O)N2Cc3cccn3Cc3ccccc32)c(Cl)c1)c1cccc(C(F)(F)F)c1F`, the 50% inhibitory concentration (IC50) on Vasopressin V2 receptor [1] is 8.3 nM; at Vasopressin V1a receptor [3], 4400 nM. For the same compound, the Osmolality in the experiment on Rattus norvegicus [4] turned out to be 635 mOsmol kg-1. Besides, the Urine volume in the experiment on Rattus norvegicus [5] worked out at 10 ml 4hr-1. This compound displayed a Selectivity in the experiment filed under Homo sapiens of 530.
Consider `Cc1ccccc1C(=O)Nc1ccc(C(=O)N2CCCC(N(C)C)c3ccccc32)cc1` (stereo unspecified) [MOZAVAPTAN], for which the figures for the Osmolality in the experiment with Rattus norvegicus [4] and in the experiment with Rattus norvegicus [7] were 352 mOsmol kg-1 and 850 mOsmol kg-1, respectively. The Urine volume in the experiment on Rattus norvegicus [5] is reported as 23 ml 4hr-1; with Rattus norvegicus [6], 10 ml 4hr-1.
Consider `O=C(Nc1ccc(C(=O)N2Cc3cccn3Cc3ccccc32)c(Cl)c1)c1ccc(Cl)cc1Cl`, for which the half-maximal inhibitory concentration (IC50) at Vasopressin V2 receptor [1] amounted to 2 nM; at Vasopressin V1a receptor [3] it was 640 nM. This compound returned an Osmolality with Rattus norvegicus [2] of 507 mOsmol kg-1. The Urine volume in the experiment with Rattus norvegicus [8] was 14 ml 4hr-1. Further, the Selectivity turned out to be 5 in [9] and 320 in the experiment filed under Homo sapiens.
`COc1cc(Cl)ccc1C(=O)Nc1ccc(C(=O)N2Cc3cccn3Cc3ccccc32)cc1`: the IC50 on Vasopressin V1a receptor [10] is 33 nM; at Vasopressin V2 receptor [11], 16 nM. Moreover, the Selectivity in [9] was 2.
In the case of `Cc1ccccc1C(=O)Nc1ccc(C(=O)N2Cc3cccn3Cc3ccccc32)cc1`, the Selectivity in [9] was found to be 9. Further, on Vasopressin V2 receptor [11], the IC50 amounted to 4.1 nM.
In [9], `Cc1c(F)cccc1C(=O)Nc1ccc(C(=O)N2Cc3cccn3Cc3ccccc32)cc1` came in with a Selectivity of 7.
The same measure, in the same setting: the value for `Cc1cccc(C(=O)Nc2ccc(C(=O)N3Cc4cccn4Cc4ccccc43)cc2)c1C` was 6.
Consider `COc1cc(NC(=O)c2cc(F)ccc2C)ccc1C(=O)N1Cc2cccn2Cc2ccccc21`, for which, at Vasopressin V2 receptor [1], the concentration for half-maximal inhibition (IC50) was 2 nM. Further, the Selectivity in the experiment listed under Homo sapiens came out at 8.
Turning to `Cc1cc(C(=O)N2Cc3cccn3Cc3ccccc32)ccc1NC(=O)c1ccc(Cl)cc1Cl`, the figures for the half-inhibitory concentration (IC50) at Vasopressin V1a receptor [10] and at Vasopressin V2 receptor [11] were 33 nM and 8 nM, respectively. The compound also showed a Selectivity in [9] of 4.
As to `Cc1ccc(F)cc1C(=O)Nc1ccc(C(=O)N2Cc3cccn3Cc3ccccc32)cc1`, the half-inhibitory concentration (IC50) was 1.5 nM at Vasopressin V2 receptor [1] and 20 nM at Vasopressin V1a receptor [3].
`COc1ccccc1C(=O)Nc1ccc(C(=O)N2Cc3cccn3Cc3ccccc32)cc1` yielded a Selectivity in [9] of 2.
For the compound `Cc1ccc(C)c(C(=O)Nc2ccc(C(=O)N3Cc4cccn4Cc4ccccc43)c(Cl)c2)c1`, the IC50 at Vasopressin V2 receptor [1] stood at 4.2 nM. The compound further registered a Selectivity in the experiment filed under Homo sapiens of 81.
The compound `O=C(Nc1ccc(C(=O)N2Cc3cccn3Cc3ccccc32)cc1)c1ccc(F)cc1Cl` showed a Selectivity in the experiment filed under Homo sapiens of 2. At Vasopressin V1a receptor [3], this compound gave an IC50 of 6.3 nM.
Regarding `O=C(Nc1ccc(C(=O)N2Cc3cccn3Cc3ccccc32)cc1)c1ccc(Cl)cc1Cl`, the IC50 on Vasopressin V2 receptor [1] amounted to 3.2 nM; on Vasopressin V2 receptor [11], 3.1 nM; at Vasopressin V1a receptor [3], 15 nM. Also, the results for the Selectivity (in experiment [9]; in the experiment listed under Homo sapiens) were 7 and 5, respectively.
With `Cc1ccc(F)cc1C(=O)Nc1ccc(C(=O)N2Cc3cccn3Cc3ccccc32)c(Cl)c1` [LIXIVAPTAN], the Urine volume amounted to 24 ml 4hr-1 with Rattus norvegicus [12]; 37 ml 4hr-1 with Rattus norvegicus [14]; 43 ml 4hr-1 in the experiment on Rattus norvegicus [16]; 14 ml 4hr-1 with Rattus norvegicus [18]; 30 ml 4hr-1 in the experiment with Rattus norvegicus [19]; 38 ml 4hr-1 in the experiment on Rattus norvegicus [20]. Further, the IC50 is 1.2 nM on Vasopressin V2 receptor [1], 340 nM at Vasopressin V1a receptor [10] and 230 nM on Vasopressin V1a receptor [3]. Further, the Osmolality with Rattus norvegicus [13] is 629 mOsmol kg-1; in the experiment with Rattus norvegicus [15], 366 mOsmol kg-1; in the experiment on Rattus norvegicus [4] it was 188 mOsmol kg-1; in the experiment with Rattus norvegicus [17] it was 302 mOsmol kg-1; with Rattus norvegicus [7], 222 mOsmol kg-1; in the experiment on Rattus norvegicus [21], 393 mOsmol kg-1. In addition, the Selectivity came to 148 in experiment [9] and 192 in the experiment filed under Homo sapiens.
Regarding `Cc1ccccc1C(=O)Nc1ccc(C(=O)N2Cc3cccn3Cc3ccccc32)c(Cl)c1`, the IC50 at Vasopressin V2 receptor [1] stood at 1 nM; on Vasopressin V1a receptor [3] it was 59 nM. In addition, the Selectivity turned out to be 12 in [9] and 59 in the experiment filed under Homo sapiens.
Consider `Cc1c(F)cccc1C(=O)Nc1ccc(C(=O)N2Cc3cccn3Cc3ccccc32)c(Cl)c1`, for which the results for the IC50 on Vasopressin V2 receptor [1] and at Vasopressin V1a receptor [3] were 1.9 nM and 540 nM, respectively. The same compound yielded an Osmolality in the experiment with Rattus norvegicus [2] of 473 mOsmol kg-1. Moreover, in the experiment with Rattus norvegicus [22], the Urine volume turned out to be 17 ml 4hr-1. Besides, the Selectivity in the experiment listed under Homo sapiens stood at 284.
The compound `Cc1ccc(F)cc1C(=O)Nc1ccc(C(=O)N2Cc3cccn3Cc3ccccc32)cc1Cl` came in with a Selectivity in the experiment filed under Homo sapiens of 6. In addition, the IC50 at Vasopressin V1a receptor [3] is 25 nM.
Regarding `COc1cc(C(=O)N2Cc3cccn3Cc3ccccc32)ccc1NC(=O)c1ccc(Cl)cc1Cl`, the Selectivity in the experiment listed under Homo sapiens stood at 17.
The compound `O=C(Nc1ccc(C(=O)N2Cc3cccn3Cc3ccccc32)cc1)c1ccccc1C(F)(F)F` had a Selectivity in experiment [9] of 3. For the same compound, the 50% inhibitory concentration (IC50) at Vasopressin V2 receptor [11] was found to be 10.2 nM.
`O=C(Nc1ccc(C(=O)N2Cc3cccn3Cc3ccccc32)c(Cl)c1)c1ccc(F)cc1Cl`: the half-maximal inhibitory concentration (IC50) on Vasopressin V2 receptor [1] was determined as 0.7 nM; on Vasopressin V1a receptor [3] it was 37 nM. In addition, the Selectivity in the experiment filed under Homo sapiens is 53.
As to `O=C(Nc1ccc(C(=O)N2Cc3cccn3Cc3ccccc32)cc1)c1ccccc1Cl`, in [9], the Selectivity was determined as 2. Also, at Vasopressin V2 receptor [11], the IC50 came to 4.6 nM.

The record behind these values is ChEMBL document CHEMBL1131007, “5-Fluoro-2-methyl-N-[4-(5H-pyrrolo[2,1-c]-[1, 4]benzodiazepin-10(11H)-ylcarbonyl)-3-chlorophenyl]benzamide (VPA-985): an orally active arginine vasopressin antagonist with selectivity for V2 receptors” (J Med Chem, 1998).
